Series [1] in a line: Selectivity index, ratio of CTD50 for MDCK cells to ED50 for Influenza A virus (A/California/07/09(H1N1)) pdm09. In kind it is toxicity, cell-based. To be noted: dog, read-out: Selectivity Index.
Series [2] is described as follows: Cytotoxicity against MDCK cells assessed reduction in cell viability after 48 hrs by MTT assay. In kind it is cell-based, Canis lupus familiaris. Particulars: dog, read-out: CTD50. In short, it runs like this:
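MDCK monolayers were grown in MEM with 5% fetal calf serum and washed with serum-free MEM. Compounds (5 mg/ml DMSO stock) were applied as twofold dilutions, 1000–4 microgram/ml in MEM, for 48 h at 37°C. After PBS washes, MTT (0,5 mg/ml) was added for 60 min at 37°C, 5% CO2. Formazan was dissolved in DMSO and read at 535 nm. CTD50 is the concentration cutting viability 50%.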
For orientation: Formazan colour is commonly taken as a measure of viable cells.

Turning to `CC(=O)C1=C(O)C[C@H]2Oc3c(C(C)=O)c(O)c(C)c(O)c3[C@@]2(C)C1=O`, the selectivity ratio in series [1] stood at 1.8. Moreover, the CC50 at 48 h in series [2] stood at 14.5 µM.

For `COc1c(C)c(O)c(C(C)=O)c2c1[C@]1(C)C(=Cc3c(c(C)nn3-c3ccccc3)CC13CO3)O2` (single isomer, unassigned; (+)), the selectivity ratio in series [1] is 2.6. Further, in series [2], the CC50 at 48 h came to 681 µM.

For the compound `COc1c(C)c(O)c(C(=O)/C=C/c2ccccc2)c2c1[C@]1(C)C(=Cc3c(c(C)nn3-c3ccccc3)CC13CO3)O2` (single isomer, unassigned; (+)), in series [1], the selectivity ratio is 3.3. In addition, in series [2], the CC50 at 48 h turned out to be 18.3 µM.

Regarding `CC(=O)C1=C(O)C=C2Oc3c(C(C)=O)c(O)c(C)c(O)c3[C@@]2(C)C1=O` [(+)-USNIC ACID], the selectivity ratio in series [1] came to 8.2. In addition, the CC50 at 48 h in series [2] is 424 µM.

On to `CC(=O)C1=C(O)C=C2Oc3c(C(C)=O)c(O)c(C)c(O)c3[C@]2(C)C1=O` [(-)-USNIC ACID], for which, in series [1], the selectivity ratio was 10.2. Besides, the CC50 at 48 h in series [2] was 134 µM.

The values above are taken from ChEMBL document CHEMBL3352088, “Novel derivatives of usnic acid effectively inhibiting reproduction of influenza A virus” (Bioorg Med Chem, 2014).
